Measurements published in ChEMBL document CHEMBL1143027, “An efficient synthesis of 3-fluoro-5-thio-xylofuranosyl nucleosides of thymine, uracil, and 5-fluorouracil as potential antitumor or/and antiviral agents” (Bioorg Med Chem, 2007).
Values joined by “and” are separate entries in the source; they are usually repeats but may differ in a detail not shown here. Equal entries are not always repeated.

Columns and labels:
[1] = Selectivity index, Ratio of CC50 for human Caco-2 cells to IC50 for rotavirus RF in human Caco2 cells after neutralization of virus in solution before infection; type: functional
Outline: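 Ratio of Caco-2 CC50 (72 h crystal violet assay) to rotavirus IC50 from the 12 h pre-attachment neutralization assay.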

H4 [2] = experiment: Selectivity index, Ratio of CC50 for human H4 cells to CC50 for human skin melanoma cells; type: functional
Outline: (§1)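 Tumor selectivity index: CC50 on normal fetal intestinal H4 cells divided by CC50 on the named tumor line, both from the 72 h crystal violet cytotoxicity assay.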

MCF7 [3] = experiment: Selectivity index, Ratio of CC50 for human H4 cells to CC50 for human MCF7 cells; type: functional; outline: as §1
Rotavirus [4] = experiment: Antiviral activity against rotavirus RF in human Caco-2 cells after neutralization of virus in solution pre-incubated with compound for 12 hrs before infection; type: functional, organism-based
Outline: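 Rotavirus RF (grown on Caco-2 with trypsin, 1.5 TCID50/mL, 100 µL per well) pre-incubated 12 h with 3-fold compound dilutions (initial 0.5 mg/mL) in trypsin-containing DMEM, then added to Caco-2 monolayers at 37 °C, 5% CO2. Infected treated wells (n=6) compared with virus-only wells (n=6). IC50 read from the concentration–effect curve.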

H4 [5] = experiment: Selectivity index, Ratio of CC50 for human H4 cells to CC50 for human Caco-2 cells; type: functional; outline: as §1
Caco-2 [6] = experiment: Growth inhibition of human Caco-2 cells after 10 days; type: functional, cell-based; settings: Caco-2, 240 h
Outline: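 Caco-2 cells seeded at 10 cells/well in DMEM/10% FBS with 3-fold compound dilutions (initial 0.5 mg/mL), six wells per series. Incubated 10 days at 37 °C in a humidified incubator, then colonies counted. Colony number in treated wells (n=2) compared with controls (n=24). IC50 read from the concentration–effect curve.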

Caco-2 [7] = experiment: Cytotoxicity against human Caco-2 cells after 72 hrs; type: functional; settings: Caco-2, 72 h
Outline: (§2)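 Cells grown in DMEM with 5% FCS and L-glutamine, then seeded in 96-well plates. Treated with 3-fold serial dilutions (initial 0.5 mg/mL; DMSO stocks, final DMSO <0.1%) for 72 h at 37 °C. Treated wells (n=2) compared with controls (n=24). CC50 read from the concentration–effect curve.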

MCF7 [8] = experiment: Cytotoxicity against human MCF7 cells after 72 hrs; type: functional; settings: MCF7, 72 h; outline: as §2
[9] = Cytotoxicity against human skin melanoma cells after 72 hrs; type: functional; settings: Melanoma cell; outline: as §2
[10] = Selectivity index, Ratio of CC50 for human Caco-2 cells to IC50 for rotavirus RF infected human Caco2 cells after viral attachment; type: functional
Outline: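 Ratio of Caco-2 CC50 (72 h crystal violet assay) to rotavirus IC50 from the post-attachment infectivity assay.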

[11] = Cytotoxicity against human H4 cells after 72 hrs; type: cell-based
Outline: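 H4 human fetal small intestine cells grown in DMEM with 5% fetal calf serum and L-glutamine (2 mmol/L). Cells were exposed to 3-fold serial dilutions starting at 0.5 mg/mL (DMSO stock, final DMSO <0.1%) at 37 °C for 72 h. Treated (n = 2) vs control (n = 24) wells; CC50 from concentration–effect curve.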

Rotavirus [12] = experiment: Antiviral activity against rotavirus RF infected human Caco-2 cells following viral attachment after 72 hrs; type: functional, organism-based; settings: Caco-2, 72 h
Outline: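 Washed Caco-2 monolayers exposed to rotavirus RF (1.5 TCID50/mL) for 1 h at 37 °C, 5% CO2 to allow attachment. Unbound virus washed off with plain DMEM, then 3-fold compound dilutions (initial 0.5 mg/mL) added at once. Infected wells (n=6) compared with virus-only controls (n=6). IC50 read from the curve.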

Compound	Ratio CC50/IC50 [1]	Selectivity index (H4 [2])	Selectivity index (MCF7 [3])	IC50 (Rotavirus [4])	Selectivity index (H4 [5])	IC50 (Caco-2 [6]) [µM]	CC50 (Caco-2 [7]) [µM]	CC50 (MCF7 [8]) [µM]	CC50 [9] [µM]	Ratio CC50/IC50 [10]	CC50 at 72 h [11] [µM]	IC50 (Rotavirus [12])
CC(=O)O[C@@H]1[C@@H](F)[C@@H](CSC(C)=O)O[C@H]1n1cc(C)c(=O)[nH]c1=O	10	0.5	0.5	2 µg/mL and 5.55 µM	2.5	1.9	55.5	278	278	3.33	139	16.6 µM and 6 µg/mL
CC(=O)O[C@@H]1[C@@H](F)[C@@H](CSC(C)=O)O[C@H]1n1cc(F)c(=O)[nH]c1=O	3.33	83.2	1	6 µg/mL and 16.5 µM	25	16.5	54.9	1370	16.5	3.33	1370	16.5 µM and 6 µg/mL
CC(=O)O[C@@H]1[C@@H](F)[C@@H](CSC(C)=O)O[C@H]1n1ccc(=O)[nH]c1=O	3.33	83.5	5	6 µg/mL and 17.3 µM	25	5.8	57.8	289	17.3	3.33	1440	17.3 µM and 6 µg/mL
O=c1[nH]cc(F)c(=O)[nH]1 [FLUOROURACIL]	–	83.4	5	–	10	1.5	384	769	46.1	–	3840	–
Cc1cn([C@H]2C[C@H](N=[N+]=[N-])[C@@H](CO)O2)c(=O)[nH]c1=O [ZIDOVUDINE]	0.75	–	–	20 µg/mL and 74.8 µM	–	–	–	–	–	2.5	–	22.4 µM and 6 µg/mL
